The values below come from ChEMBL document CHEMBL1155882, “Selective nucleoside triphosphate diphosphohydrolase-2 (NTPDase2) inhibitors: nucleotide mimetics derived from uridine-5'-carboxamide” (J Med Chem, 2008).

Broadly, the inhibition is the drop in the measured response relative to a control, in per cent. One may read the IC50 as the concentration needed to halve the response being measured. Usually Ki stands for a dissociation constant, usually derived from enzyme kinetics or from competition with a known ligand.

Active and inactive are the calls of the source. The rule behind the calls is not given here. Bounds are passed on as bounds.

The nature of series [1]: Metabolic stability in rat liver microsomes after 24 hrs by LC-MS analysis. The class given is ADME, Microsome. The settings on record: read-out: Stability.
Series [2] concerns the target T1, P2Y purinoceptor 2 (Homo sapiens, UniProt P41231). In words: Antagonist activity at human P2Y2 receptor expressed in human 1321N1 cells assessed as inhibition of UTP-induced intracellular calcium mobilization at 100 uM by FLUOstar plate reader. In kind it is functional, cell-based. Put shortly: (§1)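 Human 1321N1 astrocytoma cells express human P2Y2 or P2Y4, or rat P2Y6. Cells are loaded with Fura-2 AM and preincubated with compound at 100 μM. Inhibition of agonist-induced intracellular calcium release is read as Fura-2 fluorescence. The agonist is UTP for P2Y2 and P2Y4, and UDP for P2Y6.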
Background: Calcium assays in cells follow changes in intracellular calcium, usually with a dye or a luminescent sensor.

Series [3] can be described thus: Chemical stability in 0.001 N aqueous sodium hydroxide at pH 11 by LC-MS analysis. The class given is physicochemical. The conditions noted are these: buffer. Put shortly:
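Compound from a 2 mM aqueous stock (20 mM NH4OAc) is diluted 10 μL into 990 μL of 0.001 N NaOH (pH 11). It is incubated 2 or 24 h at 37 °C and analysed by C18 LC–ESI-MS, with detection limit about 0.1 μg/mL.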

The target of series [4] is P2Y purinoceptor 6 (Rattus norvegicus) (UniProt Q63371). In words: Antagonist activity at rat P2Y6 receptor expressed in human 1321N1 cells assessed as inhibition of UDP-induced receptor activation at 100 uM relative to UDP. In kind it is functional, cell-based. More on the design: scale not given: the % may be the effect or the level left. Put shortly:
as §1

A short description of series [5]: Stability in simulated artificial gastric juice after 24 hrs by LC-MS analysis. The class given is physicochemical. The settings on record: simulated gi fluid.
Series [6] has as its target T1, P2Y purinoceptor 2. As to the kind of experiment: Antagonist activity at human P2Y2 receptor expressed in human 1321N1 cells assessed as inhibition of UTP and ATP-induced receptor activation at 100 uM relative to UTP. In kind it is functional, cell-based. More on the design: scale not given: the % may be the effect or the level left. Put shortly:
as §1

Series [7] addresses T2, Ectonucleoside triphosphate diphosphohydrolase 1 (Homo sapiens) (UniProt P49961).
T2 sequence (whole entry): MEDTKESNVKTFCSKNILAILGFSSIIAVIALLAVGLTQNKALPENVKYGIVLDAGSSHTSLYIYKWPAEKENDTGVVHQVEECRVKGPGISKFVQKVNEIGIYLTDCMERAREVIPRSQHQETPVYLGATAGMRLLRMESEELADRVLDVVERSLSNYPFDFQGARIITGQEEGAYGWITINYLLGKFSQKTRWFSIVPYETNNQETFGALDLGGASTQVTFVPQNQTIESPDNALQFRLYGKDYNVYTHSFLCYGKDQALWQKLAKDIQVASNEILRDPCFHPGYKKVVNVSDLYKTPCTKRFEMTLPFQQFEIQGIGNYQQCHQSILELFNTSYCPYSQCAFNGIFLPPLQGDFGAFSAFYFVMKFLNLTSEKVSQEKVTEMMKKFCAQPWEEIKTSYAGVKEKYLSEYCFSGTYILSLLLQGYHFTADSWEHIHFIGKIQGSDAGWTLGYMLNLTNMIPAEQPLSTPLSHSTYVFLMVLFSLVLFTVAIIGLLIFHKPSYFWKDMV
As to the kind of experiment: Inhibition of human NTPDase 1 expressed in COS7 cells at 1mM. The conditions noted are these: COS-7. In kind it is cell-based. Put shortly:
(§2)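 Transiently transfected COS-7 cell protein extract expressing human enzyme. 1 mM test compound with 400 μM ATP in HEPES 10 mM pH 7.4 buffer (NaCl, KCl, 1 mM MgCl2, 2 mM CaCl2), 37 °C for 10 min. Stopped at 99 °C for 5 min. Products measured by capillary electrophoresis, UV 210 nm, with UMP internal standard. Triplicates in two experiments; empty-pcDNA3 membrane control.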

Series [8] addresses T3, P2Y purinoceptor 4 (Homo sapiens, UniProt P51582). As to the kind of experiment: Antagonist activity at human P2Y4 receptor expressed in human 1321N1 cells assessed as inhibition of UTP-induced receptor activation at 100 uM relative to UTP. The class given is functional, cell-based. More on the design: scale not given: the % may be the effect or the level left. Put shortly: as §1

The target in series [9] is T4, Ectonucleoside triphosphate diphosphohydrolase 8 (Homo sapiens) (UniProt Q5MY95).
T4 sequence (whole entry): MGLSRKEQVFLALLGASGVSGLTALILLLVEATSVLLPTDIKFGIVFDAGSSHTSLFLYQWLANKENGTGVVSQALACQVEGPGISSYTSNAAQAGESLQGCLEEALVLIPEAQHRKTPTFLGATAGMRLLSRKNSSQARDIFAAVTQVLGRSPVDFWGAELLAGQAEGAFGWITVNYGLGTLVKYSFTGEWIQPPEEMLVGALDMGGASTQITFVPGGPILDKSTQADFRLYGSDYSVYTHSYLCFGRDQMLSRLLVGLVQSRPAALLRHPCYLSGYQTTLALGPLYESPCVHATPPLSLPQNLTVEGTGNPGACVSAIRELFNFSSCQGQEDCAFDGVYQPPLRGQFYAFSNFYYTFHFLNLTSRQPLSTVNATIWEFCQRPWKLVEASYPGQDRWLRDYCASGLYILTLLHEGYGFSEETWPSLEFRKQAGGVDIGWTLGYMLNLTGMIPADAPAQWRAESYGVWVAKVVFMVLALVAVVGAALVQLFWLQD
As to the kind of experiment: Inhibition of human NTPDase 8 expressed in COS7 cells at 1mM. The class given is cell-based. The settings on record: COS-7. Put shortly:
as §2

Series [10] concerns the target T5, Ectonucleoside triphosphate diphosphohydrolase 2 (Homo sapiens, UniProt Q9Y5L3).
T5 sequence (Q9Y5L3 whole entry): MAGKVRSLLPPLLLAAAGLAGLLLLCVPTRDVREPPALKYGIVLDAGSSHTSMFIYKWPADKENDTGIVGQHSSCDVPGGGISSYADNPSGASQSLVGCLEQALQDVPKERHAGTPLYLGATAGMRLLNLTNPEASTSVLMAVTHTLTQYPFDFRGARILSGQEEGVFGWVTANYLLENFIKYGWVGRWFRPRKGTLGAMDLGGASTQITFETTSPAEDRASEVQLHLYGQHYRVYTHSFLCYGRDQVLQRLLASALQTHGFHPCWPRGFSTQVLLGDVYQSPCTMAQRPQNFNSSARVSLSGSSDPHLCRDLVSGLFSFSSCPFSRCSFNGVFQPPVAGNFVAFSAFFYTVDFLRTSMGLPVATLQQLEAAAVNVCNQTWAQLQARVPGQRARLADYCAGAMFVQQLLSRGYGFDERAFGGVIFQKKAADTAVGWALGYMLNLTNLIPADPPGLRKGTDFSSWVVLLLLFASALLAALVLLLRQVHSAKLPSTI
As to the kind of experiment: Inhibition of human NTPDase 2 expressed in HEK293 cells assessed as residual activity by capillary electrophoresis. The class given is cell-based. Put shortly:
(§3)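 NTPDase2 membranes come from stably transfected HEK 293 cells; NTPDase3 and NTPDase8 are transiently expressed in COS-7 cells as crude protein extracts. Buffer is 140 mM NaCl, 5 mM KCl, 1 mM MgCl2, 2 mM CaCl2, 10 mM HEPES pH 7.4, with 400 μM ATP, 37 °C, 10 min, stopped at 99 °C. Products are read by capillary electrophoresis (UV 210 nm, UMP internal standard).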

The target in series [11] is T6, Ectonucleoside triphosphate diphosphohydrolase 3 (Homo sapiens) (UniProt O75355).
T6 sequence (whole entry): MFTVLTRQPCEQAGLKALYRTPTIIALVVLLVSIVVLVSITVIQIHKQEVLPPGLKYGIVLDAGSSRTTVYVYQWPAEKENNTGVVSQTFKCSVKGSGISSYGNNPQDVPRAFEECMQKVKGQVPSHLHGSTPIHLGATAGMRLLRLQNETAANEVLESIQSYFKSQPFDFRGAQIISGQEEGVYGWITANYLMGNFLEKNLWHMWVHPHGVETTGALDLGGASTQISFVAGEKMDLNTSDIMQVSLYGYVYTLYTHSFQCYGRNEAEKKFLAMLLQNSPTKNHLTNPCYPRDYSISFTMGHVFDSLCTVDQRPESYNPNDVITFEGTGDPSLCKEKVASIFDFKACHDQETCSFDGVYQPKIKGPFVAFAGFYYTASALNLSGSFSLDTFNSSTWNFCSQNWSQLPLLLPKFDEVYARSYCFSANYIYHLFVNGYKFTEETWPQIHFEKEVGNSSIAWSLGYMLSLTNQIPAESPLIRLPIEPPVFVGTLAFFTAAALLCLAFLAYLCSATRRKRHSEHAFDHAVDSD
As to the kind of experiment: Inhibition of human NTPDase 3 expressed in COS7 cells at 1mM. The conditions noted are these: COS-7. In kind it is cell-based. Put shortly: as §3

The target in series [12] is P2Y purinoceptor 6 (Rattus norvegicus) (UniProt Q63371). In words: Antagonist activity at rat P2Y6 receptor expressed in human 1321N1 cells assessed as inhibition of UDP-induced intracellular calcium mobilization at 100 uM by NOVOstar plate reader. The class given is functional, cell-based. Put shortly: as §1
Sequence of P2Y purinoceptor 6 (Rattus norvegicus) (Q63371 whole entry): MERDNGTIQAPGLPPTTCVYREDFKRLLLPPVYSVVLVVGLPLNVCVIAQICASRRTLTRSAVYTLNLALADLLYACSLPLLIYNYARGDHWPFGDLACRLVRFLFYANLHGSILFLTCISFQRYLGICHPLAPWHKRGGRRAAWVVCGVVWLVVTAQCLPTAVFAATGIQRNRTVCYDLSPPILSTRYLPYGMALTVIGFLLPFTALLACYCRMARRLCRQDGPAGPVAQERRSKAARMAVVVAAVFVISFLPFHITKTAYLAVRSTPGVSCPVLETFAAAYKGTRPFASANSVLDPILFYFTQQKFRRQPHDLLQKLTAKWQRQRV
The target of series [13] is T3, P2Y purinoceptor 4. In words: Antagonist activity at human P2Y4 receptor expressed in human 1321N1 cells assessed as inhibition of UTP-induced intracellular calcium mobilization at 100 uM by FLUOstar plate reader. In kind it is functional, cell-based. Put shortly:
as §1

Series [14] has as its target T1, P2Y purinoceptor 2. As to the kind of experiment: Antagonist activity at human P2Y2 receptor expressed in human 1321N1 cells assessed as inhibition of UTP-induced intracellular calcium mobilization by FLUOstar plate reader. The class given is functional, cell-based. Put shortly:
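Fura-2 AM-loaded astrocytoma cells expressing human P2Y2 receptor. Compound is tested at 0.1, 0.3, 1, 3, 10, 30 and 100 μM. The read-out is inhibition of UTP-induced intracellular calcium mobilization.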

For series [15], the target named is T7, Ectonucleoside triphosphate diphosphohydrolase 8 (Homo sapiens, UniProt Q5MY95).
T7 sequence (Q5MY95 whole entry): T4 sequence (whole entry)
As to the kind of experiment: Inhibition of human NTPDase 8 expressed in COS7 cells. The class given is cell-based, COS-7. Put shortly:
as §3

A further series has as its target P2Y purinoceptor 6 (Rattus norvegicus, UniProt Q63371). As to the kind of experiment: Antagonist activity at rat P2Y6 receptor expressed in human 1321N1 cells assessed as inhibition of UDP-induced intracellular calcium mobilization by NOVOstar plate reader.
In series [16] the target is T3, P2Y purinoceptor 4. In words: Antagonist activity at human P2Y4 receptor expressed in human 1321N1 cells assessed as inhibition of UTP-induced intracellular calcium mobilization by FLUOstar plate reader. In kind it is functional, cell-based.
Series [17] can be described thus: Inhibition of rat NTPDase 3.
Series [18] addresses P2Y purinoceptor 6 (Rattus norvegicus) (UniProt Q63371). In words: Antagonist activity at rat P2Y6 receptor expressed in human 1321N1 cells assessed as inhibition of UDP-induced intracellular calcium mobilization by NOVOstar plate reader.

T3 sequence (P51582 whole entry): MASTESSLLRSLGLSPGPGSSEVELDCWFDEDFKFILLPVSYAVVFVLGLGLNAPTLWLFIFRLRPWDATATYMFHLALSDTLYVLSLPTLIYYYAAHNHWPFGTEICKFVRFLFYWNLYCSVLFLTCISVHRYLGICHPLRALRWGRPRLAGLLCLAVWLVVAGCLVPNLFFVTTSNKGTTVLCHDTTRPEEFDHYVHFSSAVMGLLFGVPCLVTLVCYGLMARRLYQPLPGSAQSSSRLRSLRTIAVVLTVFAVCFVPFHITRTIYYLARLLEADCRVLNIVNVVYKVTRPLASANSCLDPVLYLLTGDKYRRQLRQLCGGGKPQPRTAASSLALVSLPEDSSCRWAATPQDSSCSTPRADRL
T1 sequence (P41231 whole entry): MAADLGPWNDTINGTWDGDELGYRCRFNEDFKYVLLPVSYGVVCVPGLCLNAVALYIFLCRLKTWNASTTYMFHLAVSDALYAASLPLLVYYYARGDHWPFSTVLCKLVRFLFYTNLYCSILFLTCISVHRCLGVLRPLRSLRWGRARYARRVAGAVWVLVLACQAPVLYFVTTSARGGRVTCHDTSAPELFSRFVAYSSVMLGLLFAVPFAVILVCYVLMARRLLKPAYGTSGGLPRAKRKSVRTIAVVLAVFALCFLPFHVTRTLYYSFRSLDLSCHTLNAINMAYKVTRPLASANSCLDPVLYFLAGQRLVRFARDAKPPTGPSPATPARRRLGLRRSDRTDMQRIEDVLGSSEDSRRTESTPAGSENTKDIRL
Sequence of P2Y purinoceptor 6 (Q63371 whole entry): as the sequence (Q63371 whole entry) above

For `CCOP(=O)(Cc1ccc(NC(=O)CNC(=O)[C@H]2O[C@@H](n3ccc(=O)[nH]c3=O)[C@H](O)[C@@H]2O)cc1)OCC`, in series [1], the remaining at 24 h was greater than 95%. Also, the inhibition at P2Y purinoceptor 2 [2] was 22%; in [7], 50%; in series [9], 0%; in series [11], 0%; in series [12], -10%; on P2Y purinoceptor 4 [13], 4%. In addition, the Stability result in [3] and in series [5] was “Stable” each time. The Activity in [4] was -7%; at P2Y purinoceptor 2 [6], -21%; on P2Y purinoceptor 4 [8] it was -42%. The IC50 in [10] was found to be 42 µM.
In the case of `CCOP(=O)(Cc1ccc(NC(=O)CCNC(=O)[C@H]2O[C@@H](n3ccc(=O)[nH]c3=O)[C@H](O)[C@@H]2O)cc1)OCC`, the remaining at 24 h in [1] is greater than 95%. Also, the inhibition on P2Y purinoceptor 2 [2] was 10%; in series [9], 0%; in series [11], 40%; in series [12] it was 7%; at P2Y purinoceptor 4 [13], 14%. The Activity result in series [3] was “Active”; in series [4], -5%; in series [5], “Active”; on P2Y purinoceptor 2 [6], 14%; on P2Y purinoceptor 4 [8], -6%.
Turning to `Nc1c(S(=O)(=O)O)cc(Nc2ccc(Nc3nc(Cl)nc(Nc4cccc(S(=O)(=O)O)c4)n3)c(S(=O)(=O)O)c2)c2c1C(=O)c1ccccc1C2=O` [RB 2], the results for the IC50 at P2Y purinoceptor 2 [14], on P2Y purinoceptor 6 and on P2Y purinoceptor 4 [16] were 12 µM, 4.34 µM and 5.75 µM, respectively. This compound also returned a Ki in [15] greater than 100 µM.
With `Cc1ccc(C(=O)Nc2ccc(S(=O)(=O)O)c3cc(S(=O)(=O)O)cc(S(=O)(=O)O)c23)cc1NC(=O)c1cccc(NC(=O)Nc2cccc(C(=O)Nc3cc(C(=O)Nc4ccc(S(=O)(=O)O)c5cc(S(=O)(=O)O)cc(S(=O)(=O)O)c45)ccc3C)c2)c1` [SURAMIN], the values for the 50% inhibitory concentration (IC50) (on P2Y purinoceptor 2 [14]; in series [18]) were 50 µM and 27 µM, respectively. Further, the Ki was greater than 100 µM in [15] and 12.7 µM in series [17]. Moreover, the result at P2Y purinoceptor 4 [13] was inactive.
